Experimental data published in publication PMC9083272 (RSC Advances, 2018).
Like-named read-outs stand apart in the source and are kept apart here.

Tests used:
[1] = Thermodynamic properties of iron; assay type: physicochemical; conditions: I = 0.15 mol dm^−3 NaCl
Outline: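 Log β came from potentiometric titrations at 25, 37 and 40 °C in 0.15 mol dm−3 NaCl. ΔG was computed as −2.303RT log10 β. ΔH and ΔS per species were taken as the slope and intercept, respectively, of a Van't Hoff plot across the three temperatures. Units: ΔG and ΔH in kJ mol−1, ΔS in kJ mol−1 K−1.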

[2] = cited from earlier work
[3] = Potentiometric titration, protonation constants; assay type: physicochemical; conditions: I = 0.15 mol dm^−3 NaCl
[4] = Potentiometric determination of complex formation constants; assay type: physicochemical; conditions: I = 0.15 mol dm^−3 NaCl
Outline: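 Test ligand in 3 × 10−3 mol dm−3 HCl with 0.15 mol dm−3 NaCl, in fresh DI water, titrated with carbonate-free 0.1 mol dm−3 NaOH. Runs: acid alone, ligand alone, and ligand plus Fe(III) at 3 × 10−3, 1.5 × 10−3 or 1 × 10−3 mol dm−3 (metal:ligand 1:1, 1:2, 1:3). Water bath ±0.1 °C, pH glass electrode, pH 2–11, triplicate. Log β refined jointly from the three ratios.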

[5] = 298.15 K and 0.05 M, ref Gergely et al. 21
[6] = 298.15 K and 0.15 mol dm^−3 NaNO3, ref Angkawijaya et al. 22

With `NCC(=O)O` [Gly, glycine] the “−ΔG” value ([1]; complex [MA2H−2], 25 °C) was 8.927 kcal/mol, the “−ΔG” value ([1]; complex [MA2H−2], 37 °C) was 10.71 kcal/mol and the “−ΔG” value ([1]; complex [MA2H−2], 40 °C) was 11.71 kcal/mol. The ΔH ([1]; complex [MA2H−2]) was 43.332 kcal/mol, the ΔS ([1]; complex [MA2H−2]) was −0.73 kJ mol^−1 K^−1 and the “−ΔG” value ([1]; complex [MA2H−3], 25 °C) was -6.341 kcal/mol. The “−ΔG” value ([1]; complex [MA2H−3], 37 °C) was -4.185 kcal/mol, the “−ΔG” value ([1]; complex [MA2H−3], 40 °C) was -2.25 kcal/mol and the ΔH ([1]; complex [MA2H−3]) was 79.802 kcal/mol. The ΔS ([1]; complex [MA2H−3]) was −1.20 kJ mol^−1 K^−1, the “−ΔG” value ([1]; complex [MA2], 25 °C) was 26.104 kcal/mol and the “−ΔG” value ([1]; complex [MA2], 37 °C) was 27.727 kcal/mol. The “−ΔG” value ([1]; complex [MA2], 40 °C) was 28.265 kcal/mol, the ΔH ([1]; complex [MA2]) was 16.12 kcal/mol and the ΔS ([1]; complex [MA2]) was −0.59 kJ mol^−1 K^−1. The “−ΔG” value ([1]; complex [MA3], 25 °C) was 37.639 kcal/mol, the “−ΔG” value ([1]; complex [MA3], 37 °C) was 40.244 kcal/mol and the “−ΔG” value ([1]; complex [MA3], 40 °C) was 40.827 kcal/mol. The ΔH ([1]; complex [MA3]) was 26.109 kcal/mol, the ΔS ([1]; complex [MA3]) was −0.89 kJ mol^−1 K^−1 and the “−ΔG” value ([1]; complex [MAH−1], 25 °C) was 8.475 kcal/mol. The “−ΔG” value ([1]; complex [MAH−1], 37 °C) was 9.405 kcal/mol, the “−ΔG” value ([1]; complex [MAH−1], 40 °C) was 9.68 kcal/mol and the ΔH ([1]; complex [MAH−1]) was 15.23 kcal/mol. The ΔS ([1]; complex [MAH−1]) was −0.33 kJ mol^−1 K^−1, the “−ΔG” value ([1]; complex [MAH−2], 25 °C) was 3.172 kcal/mol and the “−ΔG” value ([1]; complex [MAH−2], 37 °C) was 4.739 kcal/mol. The “−ΔG” value ([1]; complex [MAH−2], 40 °C) was 5.416 kcal/mol, the ΔH ([1]; complex [MAH−2]) was 39.888 kcal/mol and the ΔS ([1]; complex [MAH−2]) was −0.60 kJ mol^−1 K^−1. The “−ΔG” value ([1]; complex [MA], 25 °C) was 12.51 kcal/mol, the “−ΔG” value ([1]; complex [MA], 37 °C) was 13.61 kcal/mol and the “−ΔG” value ([1]; complex [MA], 40 °C) was 14.18 kcal/mol. The ΔH ([1]; complex [MA]) was 19.01 kcal/mol, the ΔS ([1]; complex [MA]) was −0.44 kJ mol^−1 K^−1 and the pKa1 [2, 5] was 2.33. The pKa2 [2, 5] was 9.61, the pKa1 [2, 6] was 2.32 and the pKa2 [2, 6] was 9.62. For the same molecule, the pKa1 ([3]; 25 °C) was 2.51(7), the pKa2 ([3]; 25 °C) was 9.68(3) and the pKa1 ([3]; 37 °C) was <2. The pKa2 ([3]; 37 °C) was 9.37(1), the pKa1 ([3]; 40 °C) was <2 and the pKa2 ([3]; 40 °C) was 9.27(2). The “log β” value ([4]; complex [MA2H−2], 25 °C) was 6.54(5), the “log β” value ([4]; complex [MA2H−2], 37 °C) was 7.55(4) and the “log β” value ([4]; complex [MA2H−2], 40 °C) was 8.17(8). For the same molecule, the “log β” value ([4]; complex [MA2H−3], 25 °C) was −4.65(11), the “log β” value ([4]; complex [MA2H−3], 37 °C) was −2.95(5) and the “log β” value ([4]; complex [MA2H−3], 40 °C) was −1.57(9). The “log β” value ([4]; complex [MA2H−4], 40 °C) was −11.78(10), the “log β” value ([4]; complex [MA2], 25 °C) was 19.10(11) and the “log β” value ([4]; complex [MA2], 37 °C) was 19.54(10). For the same molecule, the “log β” value ([4]; complex [MA2], 40 °C) was 19.72(13), the “log β” value ([4]; complex [MA3], 25 °C) was 27.59(9) and the “log β” value ([4]; complex [MA3], 37 °C) was 28.35(3). For the same molecule, the “log β” value ([4]; complex [MA3], 40 °C) was 28.49(14), the “log β” value ([4]; complex [MAH−1], 25 °C) was 6.21(2) and the “log β” value ([4]; complex [MAH−1], 37 °C) was 6.63(2). The “log β” value ([4]; complex [MAH−1], 40 °C) was 6.75(5), the “log β” value ([4]; complex [MAH−2], 25 °C) was 2.32(2) and the “log β” value ([4]; complex [MAH−2], 37 °C) was 3.34(3). The “log β” value ([4]; complex [MAH−2], 40 °C) was 3.78(8), the “log β” value ([4]; complex [MA], 25 °C) was 9.17(6) and the “log β” value ([4]; complex [MA], 37 °C) was 9.59(3). The “log β” value ([4]; complex [MA], 40 °C) was 9.89(11).
For `O=C(O)[C@@H]1CCCN1` [Pro, reference compound], the pKa1 ([2]; ref Zhu et al. 23) is given as 1.99.
